Active and inactive are the calls of the source. The calls are words filed in the database; no cut-off is given here.
Columns and labels:
Candida albicans = test: Antifungal activity against Candida albicans MTCC 227 at 1000 ug/disc after 48 hrs by disc diffusion assay; assay type: functional; conditions: for zone of inhibition at 1000 µg/disc: MTCC 227, 48 h, read-out: IZ
Outline: (§1)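 Fungal disc diffusion with inoculum from SDA spores (filamentous) or SDB culture (yeast). Test cultures were swabbed on agar, and discs at 1000 µg/disc were left 30 min at room temperature, with a solvent negative control. Plates were incubated 48 h at 27 °C. Zone of inhibition was measured in mm, and the experiment was repeated twice.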

Micrococcus luteus = test: Antibacterial activity against Micrococcus luteus at 1000 ug/disc after 24 hrs by disc diffusion assay; assay type: functional; conditions: read-out: IZ
Outline: (§2)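 Disc diffusion on Mueller Hinton agar. Cultures (about 10^4 CFU/ml) were swabbed on and dried 10 min. Discs loaded at 1000 µg/disc were left 30 min at room temperature for diffusion, with a solvent negative control. Plates were incubated 24 h at 37 °C. Inhibition zones were measured in mm, and the experiment was done twice.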

Klebsiella aerogenes = test: Antibacterial activity against Enterobacter aerogenes MTCC 111 at 1000 ug/disc after 24 hrs by disc diffusion assay; assay type: functional; conditions: for zone of inhibition at 1000 µg/disc: MTCC 111, 24 h, read-out: IZ; outline: as §2
[1] = system: Salmonella enterica subsp. enterica serovar Paratyphi B; test: Antibacterial activity against Salmonella paratyphi B at 1000 ug/disc after 24 hrs by disc diffusion assay; assay type: functional; conditions: for zone of inhibition at 1000 µg/disc: read-out: IZ
Outline: (§3)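 Disc diffusion on Mueller Hinton agar. Bacteria were grown 24 h at 37 °C in MHB and diluted to about 10^4 CFU/ml, swabbed onto plates and dried 10 min. Discs were loaded at 1000 μg/disc and held 30 min at room temperature for diffusion. Solvent served as negative control. After 24 h at 37 °C, inhibition zones were read in mm; run twice.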

Staphylococcus aureus [2] = test: Antibacterial activity against Staphylococcus aureus MTCC 96 at 1000 ug/disc after 24 hrs by disc diffusion assay; assay type: functional; conditions: MTCC 96, 24 h, read-out: IZ; outline: as §2
Proteus vulgaris = test: Antibacterial activity against Proteus vulgaris MTCC 1771 at 1000 ug/disc after 24 hrs by disc diffusion assay; assay type: functional; conditions: for zone of inhibition at 1000 µg/disc: MTCC 1771, 24 h, read-out: IZ; outline: as §2
Botrytis cinerea = test: Antifungal activity against Botrytis cinerea at 1000 ug/disc after 48 hrs by disc diffusion assay; assay type: functional; conditions: for zone of inhibition at 1000 µg/disc: read-out: IZ; outline: as §1
[3] = Antifungal activity against Malassezia pachydermatis at 1000 ug/disc after 48 hrs by disc diffusion assay; assay type: functional; outline: as §1
Klebsiella pneumoniae = test: Antibacterial activity against Klebsiella pneumoniae MTCC 109 at 1000 ug/disc after 24 hrs by disc diffusion assay; assay type: functional; conditions: for zone of inhibition at 1000 µg/disc: MTCC 109, 24 h, read-out: IZ; outline: as §2
Salmonella typhimurium = test: Antibacterial activity against Salmonella Typhimurium MTCC 1251 at 1000 ug/disc after 24 hrs by disc diffusion assay; assay type: functional, Salmonella enterica subsp. enterica serovar Typhimurium; conditions: Salmonella enterica, MTCC 1251, 24 h; read-out: IZ; outline: as §2
Staphylococcus aureus [4] = test: Antibacterial activity against methicillin-resistant Staphylococcus aureus at 1000 ug/disc after 24 hrs by disc diffusion assay; assay type: functional; conditions: for zone of inhibition at 1000 µg/disc: read-out: IZ; outline: as §3

SMILES | zone of inhibition at 1000 µg/disc (Candida albicans) [mm] | zone of inhibition at 1000 µg/disc (Micrococcus luteus) [mm] | zone of inhibition at 1000 µg/disc (Klebsiella aerogenes) [mm] | inhibition zone (IZ) [1] | zone of inhibition at 1000 µg/disc (Staphylococcus aureus [2]) [mm] | zone of inhibition at 1000 µg/disc (Proteus vulgaris) [mm] | zone of inhibition at 1000 µg/disc (Botrytis cinerea) [mm] | inhibition zone (IZ) [3] | zone of inhibition at 1000 µg/disc (Klebsiella pneumoniae) [mm] | zone of inhibition at 1000 µg/disc (Salmonella typhimurium) [mm] | zone of inhibition at 1000 µg/disc (Staphylococcus aureus [4]) [mm] | inhibition zone (IZ) (Candida albicans) | inhibition zone (IZ) (Botrytis cinerea) | zone of inhibition at 1000 µg/disc [1] [mm] | inhibition zone (IZ) (Staphylococcus aureus [4]) | inhibition zone (IZ) (Klebsiella aerogenes) | inhibition zone (IZ) (Proteus vulgaris) | inhibition zone (IZ) (Klebsiella pneumoniae)
C=CCN1C(=O)C2(C3=C(CN2C)C(=O)c2ccccc2C3=O)c2ccccc21 (stereo not drawn) | 9 | 10 | 9 | inactive | 11 | 8 | 8 | 9 mm | 9 | 11 | 9 | – | – | – | – | – | – | –
O=C1C2=C(C(=O)c3ccccc31)C1(C(=O)Nc3ccc(Cl)cc31)N1CCCC21 (stereo not drawn) | – | 10 | 9 | inactive | 12 | 9 | – | 9 mm | 11 | 10 | 9 | inactive | inactive | – | – | – | – | –
CN1CC2=C(C(=O)c3ccccc3C2=O)C12C(=O)c1ccccc1C2=O | – | 8 | 8 | – | 9 | 8 | 9 | inactive | 9 | 10 | – | inactive | – | 9 | inactive | – | – | –
CN1C(=O)C2(C3=C(C(=O)c4ccccc4C3=O)C3CCCN32)c2ccccc21 (stereo not drawn) | 10 | 9 | 9 | inactive | 10 | 8 | 8 | 10 mm | 9 | 11 | 8 | – | – | – | – | – | – | –
CN1CC2=C(C(=O)c3ccccc3C2=O)C12C(=O)Nc1ccc(Cl)cc12 (stereo not drawn) | 9 | 12 | 10 | – | 14 | 10 | 8 | 10 mm | 13 | 11 | 11 | – | – | 13 | – | – | – | –
C=CCN1C(=O)C2(C3=C(C(=O)c4ccccc4C3=O)C3CCCN32)c2ccccc21 (stereo not drawn) | – | 9 | – | inactive | 8 | – | – | inactive | – | 9 | – | inactive | inactive | – | inactive | inactive | inactive | inactive
Cc1ccc2c(c1)C1(C(=O)N2)C2=C(C(=O)c3ccccc3C2=O)C2CCCN21 (stereo not drawn) | – | 11 | 9 | – | 10 | 9 | 9 | 9 mm | 10 | 11 | 8 | inactive | – | 8 | – | – | – | –
CN1CC2=C(C(=O)c3ccccc3C2=O)C12C(=O)c1cccc3cccc2c13 (stereo not drawn) | 8 | 8 | – | inactive | 9 | 8 | 9 | 8 mm | 9 | 10 | – | – | – | – | inactive | inactive | – | –
